From PubChem BioAssay AID624363 (Broad Institute, 2012)

Test system: SK-MEL-5 TRPM1 promoter luciferase reporter, 24 h
Assay: inhibitors of MITF-driven TRPM1 reporter, dose response, cell-based, SK-MEL-5, luciferase, dry powder, set 5 (AID 624363)
Procedure, shortened: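 Assay system: SK-MEL-5 melanoma line with stable TRPM1 promoter–luciferase reporter; buffer or medium: phenol red-free DMEM, 10% FBS; compound: pin-transferred compounds; incubation: compound exposure 24 h at 37 °C, one day after plating; detection: SteadyGlo luciferase luminescence after 5 min at room temperature; control set: parthenolide 27 µM positive control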

Structure (SMILES) | AC50 [µM]
COc1ccc(C2=C(NC(=O)c3cccc(OC)c3)C(=O)c3ccccc3C2=O)cc1 | 6.98
COc1ccc(C2=C(NC(=O)c3ccccc3OC)C(=O)c3ccccc3C2=O)cc1 | 23.7
CN1CCN(C2=C(NS(=O)(=O)c3ccc(Br)s3)C(=O)c3ccccc3C2=O)CC1 | 1.98
CCN(CC)CCCNC1=C(N(C)C(C)=O)C(=O)c2ccccc2C1=O | 0.305
C=CCNC1=C(N2CCN(CC)CC2)C(=O)c2ccccc2C1=O | 4.47
O=C(NC1=C(N2CCOCC2)C(=O)c2ccccc2C1=O)c1ccc(Br)cc1 | 12.5
O=C(CNc1cccc2ccccc12)N/N=C/c1ccc([N+](=O)[O-])o1 | 3.64
NC1=C(c2ccc(OC(F)(F)F)cc2)C(=O)c2ccccc2C1=O | 20.4
C=CCNC1=C(NC(=O)c2ccccc2)C(=O)c2ccccc2C1=O | 26.5
O=C1C=C(NS(=O)(=O)c2cccs2)C(=O)c2ccccc21 | 1.71
O=C(NC1=C(c2ccccc2)C(=O)c2ccccc2C1=O)c1ccco1 | 9.7
O=C1C(Nc2ccccc2)=C(c2ccccc2)C(=O)c2ccccc21 | 4.49
CC(=O)N(C)C1=C(N2CCOCC2)C(=O)c2ccccc2C1=O | 2.45
C=CCNC1=C(Nc2ccccc2)C(=O)c2ccccc2C1=O | 15.4
O=C1C(Nc2ccccc2)=C(NS(=O)(=O)c2ccccc2[N+](=O)[O-])C(=O)c2ccccc21 | 16.9
CN1CCN(C2=C(NC(=O)c3ccccc3)C(=O)c3ccccc3C2=O)CC1 | 1.04
COC1=C(Nc2ccccc2)C(=O)c2ccccc2C1=O | 2.69
O=C(NC1=C(N2CCCCC2)C(=O)c2ccccc2C1=O)c1ccccc1 | 23.3
CC(=O)NC1=C(c2ccc3c(c2)oc2ccccc23)C(=O)c2ccccc2C1=O | 2.15
O=C1C(NS(=O)(=O)c2ccc(Br)s2)=C(N2CCOCC2)C(=O)c2ccccc21 | 15
NC1=C(NS(=O)(=O)c2ccc(Br)cc2)C(=O)c2ccccc2C1=O | 8.9
O=C1C(Nc2ccccc2)=C(N2CCN(c3ccccc3)CC2)C(=O)c2ccccc21 | 12.1
NC1=C(NS(=O)(=O)c2ccccc2)C(=O)c2ccccc2C1=O | 4.31
NC1=C(NC(=O)c2ccccc2)C(=O)c2ccccc2C1=O | 4.08
CC(=O)N(C)C1=C(N2CCN(C)CC2)C(=O)c2ccccc2C1=O | 0.404
O=C(NC1=C(c2ccc(OC(F)(F)F)cc2)C(=O)c2ccccc2C1=O)c1ccccc1F | 19.9
COc1ccc(C(=O)NC2=C(c3ccc(OC)cc3)C(=O)c3ccccc3C2=O)cc1 | 7.11

Structure (SMILES) | AC50 [µM]
COc1cccc(-c2cc(C(=O)NC3=C(Cl)C(=O)c4ccccc4C3=O)ccc2OC)c1 | 3.34
COc1ccc(C2=C(NC(=O)c3cccc(Cl)c3)C(=O)c3ccccc3C2=O)cc1 | 11
COc1ccc(C2=C(NC(=O)c3ccccc3Cl)C(=O)c3ccccc3C2=O)cc1 | 5.18
O=C(NC1=C(c2ccc(OC(F)(F)F)cc2)C(=O)c2ccccc2C1=O)c1ccccc1 | 18.9
NC1=C(NS(=O)(=O)c2cccs2)C(=O)c2ccccc2C1=O | 4.17
COc1ccc(C(=O)NC2=C(c3ccccc3)C(=O)c3ccccc3C2=O)cc1 | 14.4
Cc1ccc(C(=O)NC2=C(c3ccc(OC(F)(F)F)cc3)C(=O)c3ccccc3C2=O)o1 | 13.4
CC(=O)NC1=C(c2ccc(Cl)cc2)C(=O)c2ccccc2C1=O | 3.45
C=CCNC1=C(NS(=O)(=O)c2cccs2)C(=O)c2ccccc2C1=O | 14.2
C[C@@H](NC1=C(Nc2ccccc2)C(=O)c2ccccc2C1=O)c1ccccc1 | 13.4
O=C1C(NCCCN2CCOCC2)=C(Nc2ccccc2)C(=O)c2ccccc21 | 3.7
CCN1CCN(C2=C(NC(=O)c3ccccc3)C(=O)c3ccccc3C2=O)CC1 | 0.783
O=C1C(NS(=O)(=O)c2ccccc2)=C(N2CCCCC2)C(=O)c2ccccc21 | 22.2
CCN1CCN(C2=C(NC(=O)c3ccc(Br)cc3)C(=O)c3ccccc3C2=O)CC1 | 0.845
O=C1C(NS(=O)(=O)c2cccs2)=C(N2CCOCC2)C(=O)c2ccccc21 | 12.4
CC(=O)NC1=C(c2ccc(Oc3ccccc3)cc2)C(=O)c2ccccc2C1=O | 19.8
CCN1CCN(C2=C(N(C)C(C)=O)C(=O)c3ccccc3C2=O)CC1 | 0.318
CN1CCN(C2=C(Nc3ccccc3)C(=O)c3ccccc3C2=O)CC1 | 7.78
CCN1CCN(C2=C(NS(=O)(=O)c3cccs3)C(=O)c3ccccc3C2=O)CC1 | 2.96
O=C(NC1=C(N2CCSCC2)C(=O)c2ccccc2C1=O)c1ccc(Br)cc1 | 10.1
O=C1C(NS(=O)(=O)c2ccccc2)=C(c2ccccc2)C(=O)c2ccccc21 | 20.5
O=C1C=C(NS(=O)(=O)c2ccccc2)C(=O)c2ccccc21 | 7.45
COc1ccc(C(=O)NC2=C(c3ccc(OC(F)(F)F)cc3)C(=O)c3ccccc3C2=O)cc1 | 36.2
O=C(NC1=C(c2ccc(OC(F)(F)F)cc2)C(=O)c2ccccc2C1=O)c1ccco1 | 20.9
CNC1=CC(=O)c2ccccc2C1=O | 9.17
O=C(NC1=C(Cl)C(=O)c2ccccc2C1=O)c1ccccc1 | 0.806
CCN(CC)CCCCNC1=C(Nc2ccccc2)C(=O)c2ccccc2C1=O | 4.14
